Experimental data published in PubChem BioAssay.
Records with an inconclusive call do not appear.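 The calls were made as follows, unless noted: active = inhibition over a set limit, the all-compound mean plus 3 SD, in both replicate runs; inconclusive = over that limit in just one replicate run; inactive = at or under that limit in both runs.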

Tests used:
[1] = OD615 S. cerevisiae growth inhibition, permissive medium, pilot counter-assay, permissive growth control for S. cerevisiae lifespan shortening project (AID 705;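 active = growth inhibition above 25% in both replicates, a cutoff set 3 SD above the mean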); details: OD615, 24 h, at 10 µM, hits give high values
How it was run: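 System: S. cerevisiae with engineered DeaD lifespan system. Medium: SC raffinose/galactose permissive medium. Doses: single compound dose of 10 µM, 0.25% DMSO final. Schedule: 24 h exposure, 30 °C. Measured by: OD615 turbidity read. Read-out: growth inhibition.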

[2] = Restrictive medium S. cerevisiae growth inhibition, OD615, pilot screen of yeast lifespan reduction project, restrictive growth control (AID 706;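 active = growth inhibition above a set limit, 3 SD over mean compound inhibition, in both replicates, cut at about 43% in these data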;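 also: modified DeaD lifespan yeast strain shifted to restrictive glucose medium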); details: OD615, 48 h, at 10 µM, hits give high values
How it was run: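 Assay system – genetically modified Saccharomyces cerevisiae, DeaD replicative lifespan assay strain · Medium – CSMM-D glucose medium · Doses – 10 µM compound, 0.25% DMSO · Times – 4 h pre-incubation, 48 h exposure at 30 °C · Signal – optical density at 615 nm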

[3] = viability gain of MRP-1-high H69AR cells under doxorubicin, pilot screen, MRP-1 activator project, CellTiter-Glo, duplicate (AID 807;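 active = viability increase at or above a cutoff of the median across tested compounds plus 3 SD, cut at about 8.5% in these data, passing the limit was not always enough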;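 also: compound pretreatment 18-22 h then 72 h combined with doxorubicin; 0% = doxorubicin alone and 100% = vehicle without doxorubicin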); details: H69AR viability with doxorubicin, CellTiter-Glo luminescence; at 10 µM; hits give high values
[4] = growth suppression of beta-catenin knockout HCT116, pilot screen, human colon tumor cells (AID 823;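 active = cell viability at or below a set limit in both duplicate runs, the limit being the all-compound median minus 4 SD, cut at about 23% in these data, passing the limit was not always enough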;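 also: 0% = wells killed by 20 µM Hyamine and 100% = untreated DMSO cell wells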); details: CellTiter-Glo, 60 h, at 10 µM, hits give low values
[5] = growth suppression of PTEN-deleted HCT116, pilot screen, cell-based, HCT116 clonal line, CellTiter-Glo (AID 824;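 active = viability at or below 27.92% in each of two runs, the all-compound median minus 4 SD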;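 also: 0% = 20 µM Hyamine control and 100% = vehicle cell control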); details: 60 h, at 10 µM, hits give low values
[6] = inhibitors of the yeast RAM network, pilot screen, dse1pr::URA3 reporter, 5-FOA selection (AID 869);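 also: 0% = DMSO wells with no growth and 100% = 10 µM 1-NA-PP1 with full growth; RAM network block rescues cells from 5-FOA so hits raise OD615 growth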; details: S. cerevisiae dse1pr::URA3 5-FOA growth, OD615, 2 d; at 10 µM; hits give high values; strain carries analog-sensitive mutant Cbk1 kinase
[7] = RAM signaling pathway blockade in yeast – S. cerevisiae, Pdr1DBD-CYC8 efflux-inhibited sensitized strain, primary screen (AID 1298;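 active = RAM network inhibition above 8.4% in each of two replicates, 3 SD over the compound average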;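 also: 0% = DMSO untreated cells without growth and 100% = 10 µM 1-NA-PP1 full growth; higher means more yeast growth rescued from 5-FOA killing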); details: S. cerevisiae cbk1-as DSE1-URA3 strain, 5-FOA growth OD615, 2 d; at 50 µM; hits give high values

CCOC(=O)N1CCC(NC(=O)CCc2c(C)nc3c(c(C)nn3-c3ccccc3)c2C)CC1
inactive: growth inhibition [1] -8.02% | growth inhibition [2] 0.22% | viability increase [3] -1.37% | viability [4] 100% | viability [5] 89.5% | inhibition [6] 2.38% | RAM network inhibition [7] 4.08%

CCCN(CCC)C(=O)c1ccc2c(c1)N(Cc1ccccc1)C(=O)CS2=O (centres undefined)
inactive: growth inhibition [1] 2.79% | growth inhibition [2] -7.64% | viability increase [3] -2.62% | viability [4] 88.1% | viability [5] 83.4% | inhibition [6] 0.885% | RAM network inhibition [7] 1.55%

Cc1nc(N2CCN(C)CC2)c2sc(=S)n(-c3ccccc3)c2n1
inactive: growth inhibition [1] -1.92% | growth inhibition [2] -1.67% | viability increase [3] -4.61% | viability [4] 93.4% | viability [5] 86.1% | inhibition [6] 1.31% | RAM network inhibition [7] 3.03%

CC(=NCCc1ccccc1)C1=C(O)COC1=O
inactive: growth inhibition [1] 4.12% | growth inhibition [2] -6.99% | viability increase [3] -2.71% | viability [4] 98.2% | viability [5] 99.9% | inhibition [6] 0.87% | RAM network inhibition [7] 2.27%

Cn1c(=O)c2c(SCC(=O)N3CCC(Cc4ccccc4)CC3)nc(C3CC3)nc2n(C)c1=O
inactive: growth inhibition [1] -0.44% | growth inhibition [2] -9.93% | viability increase [3] -1.06% | viability [4] 92.9% | viability [5] 88.1% | inhibition [6] 1.28% | RAM network inhibition [7] 0.47%

O=C(NCc1ccco1)C1CCCN(S(=O)(=O)c2cccc3cccnc23)C1 (centres undefined)
inactive: growth inhibition [1] -10.6% | growth inhibition [2] -8.38% | viability increase [3] -4.15% | viability [4] 96.4% | viability [5] 94.4% | inhibition [6] 0.595% | RAM network inhibition [7] 0.89%

COc1ccc(Br)cc1CNC(=O)C1CCC(=O)N1C(C)C (centres undefined)
inactive: growth inhibition [1] 6.52% | growth inhibition [2] 4.42% | viability increase [3] -2.9% | viability [4] 91.7% | viability [5] 94.7% | inhibition [6] 1.99% | RAM network inhibition [7] 3.58%

CCOC(=O)N1CCN(C(=O)NC23CC4CC(CC(C4)C2)C3)CC1
inactive: growth inhibition [1] -2.78% | growth inhibition [2] -5.79% | viability increase [3] -2.4% | viability [4] 95.7% | viability [5] 92.1% | inhibition [6] 2.83% | RAM network inhibition [7] 3.57%

N#CC1=C2SCN(Cc3ccccc3)CN2C(=O)CC1c1cccs1 (centres undefined)
inactive: growth inhibition [1] 9.16% | growth inhibition [2] 30.2% | viability increase [3] -2.91% | viability [4] 94.3% | viability [5] 86% | inhibition [6] 0.535% | RAM network inhibition [7] 4.04%

CCn1ncc(C2=NOC(C(=O)Nc3c(C)nn(Cc4ccc(F)cc4)c3C)C2)c1C (centres undefined)
inactive: growth inhibition [1] -7.87% | growth inhibition [2] -11.5% | viability increase [3] 0.42% | viability [4] 93.5% | viability [5] 88.7% | inhibition [6] 1.59% | RAM network inhibition [7] 1.41%

CN1CCN(C(=O)C2CCCCC2C(=O)O)CC1 (centres undefined)
inactive: growth inhibition [1] 0.81% | growth inhibition [2] -12.5% | viability increase [3] -1.14% | viability [4] 99.4% | viability [5] 99.1% | inhibition [6] 2.02% | RAM network inhibition [7] -0.26%

COc1cccc(N(CC(=O)Nc2cccc(F)c2)S(C)(=O)=O)c1
inactive: growth inhibition [1] -5.09% | growth inhibition [2] -12.3% | viability increase [3] -1.38% | viability [4] 91.1% | viability [5] 97.5% | inhibition [6] 0.965% | RAM network inhibition [7] 3.51%

COc1ccccc1NC=C1C(=O)OC(C)(C)OC1=O
inactive: growth inhibition [1] -17.5% | growth inhibition [2] -7.71% | viability increase [3] -2.6% | viability [4] 91% | viability [5] 101% | inhibition [6] 0.955% | RAM network inhibition [7] 2.48%

O=C(c1csc2c1CCCC2)N1CCCCC1
inactive: growth inhibition [1] 12.4% | growth inhibition [2] 8.33% | viability increase [3] -1.17% | viability [4] 99.2% | viability [5] 102% | inhibition [6] -0.145% | RAM network inhibition [7] 1.12%

O=C(NC1CCCc2ccccc21)C1CCC(CNc2c(N3CCOCC3)c(=O)c2=O)CC1 (centres undefined)
inactive: growth inhibition [1] -6.7% | growth inhibition [2] 7.02% | viability increase [3] -0.75% | viability [4] 105% | viability [5] 107% | inhibition [6] 1.08% | RAM network inhibition [7] 1.43%

CCOc1ccc(/C=C\C(C)=N\O)cc1
inactive: growth inhibition [1] -0.67% | growth inhibition [2] 0.775% | viability increase [3] -2.74% | viability [4] 90.3% | viability [5] 96.3% | inhibition [6] 0.065% | RAM network inhibition [7] 2.82%

COc1ccc(CNC(=O)c2onc(C)c2Cl)cc1
inactive: growth inhibition [1] -14.2% | growth inhibition [2] -17.2% | viability increase [3] -1.96% | viability [4] 96% | viability [5] 93.7% | inhibition [6] 2.31% | RAM network inhibition [7] 4.91%
